Results taken from ChEMBL document CHEMBL3526138, “Excretion and metabolism of milnacipran in humans after oral administration of milnacipran hydrochloride” (Drug Metab Dispos, 2012).

Key:
Plasma [1] = test: Plasma concentration in human treated with [14C]-labeled milnacipran hydrochloride at 100 mg, po measured at 0.5 hrs by HPLC analysis; assay type: ADME, organism-based; conditions: in vivo
Procedure, shortened: (§1)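 Single oral 100 mg [14C] milnacipran hydrochloride in healthy men; blood taken into chilled K3EDTA tubes, plasma spun at ≥2,500 g for 10 min at 4°C and stored at -80°C. Pooled timepoint plasma was extracted and run on phenyl-hexyl HPLC, with 0.5-min fractions counted by LSC. Peak concentration = % of chromatogram radioactivity × pool radioactivity (ng equivalent of milnacipran/mL).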

Plasma [2] = test: Plasma concentration in human treated with [14C]-labeled milnacipran hydrochloride at 100 mg, po measured at 3 hrs by HPLC analysis; assay type: ADME, organism-based; conditions: in vivo; procedure, shortened: as §1
[3] = Drug excretion in human urine treated with [14C]-labeled milnacipran hydrochloride at 100 mg, po after 48 to 72 hrs by HPLC analysis; assay type: ADME, organism-based; conditions: in vivo
Procedure, shortened: (§2)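 Healthy male subjects, single oral 100 mg [14C] milnacipran hydrochloride (1 μCi/mg) after breakfast; urine pooled by interval and kept at -80°C. Urine injected directly (200 µL) onto phenyl-hexyl HPLC, 35°C, gradient ammonium acetate pH 5/methanol at 1 mL/min, with radioactivity flow detection. Metabolite excretion = net peak radioactivity (% of chromatogram, background-subtracted) × urine radioactivity excreted (% of dose); four subjects without emesis, mean.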

[4] = Drug excretion in human urine treated with [14C]-labeled milnacipran hydrochloride at 100 mg, po after 24 to 48 hrs by HPLC analysis; assay type: ADME, organism-based; conditions: in vivo; procedure, shortened: as §2
Plasma [5] = test: Plasma concentration in human treated with [14C]-labeled milnacipran hydrochloride at 100 mg, po measured at 2 hrs by HPLC analysis; assay type: ADME, organism-based; conditions: in vivo; procedure, shortened: as §1
[6] = Drug excretion in human urine treated with [14C]-labeled milnacipran hydrochloride at 100 mg, po after 12 to 24 hrs by HPLC analysis; assay type: ADME, organism-based; conditions: in vivo; procedure, shortened: as §2
[7] = Drug excretion in human urine treated with [14C]-labeled milnacipran hydrochloride at 100 mg, po after 0 to 96 hrs by HPLC analysis; assay type: ADME, organism-based; conditions: in vivo
Plasma [8] = test: Plasma concentration in human treated with [14C]-labeled milnacipran hydrochloride at 100 mg, po measured at 6 hrs by HPLC analysis; assay type: ADME, organism-based; conditions: in vivo; procedure, shortened: as §1
Plasma [9] = test: Plasma concentration in human treated with [14C]-labeled milnacipran hydrochloride at 100 mg, po measured at 1 hr by HPLC analysis; assay type: ADME, organism-based; conditions: in vivo; procedure, shortened: as §1
[10] = Drug excretion in human urine treated with [14C]-labeled milnacipran hydrochloride at 100 mg, po up to 4 hrs by HPLC analysis; assay type: ADME, organism-based; conditions: in vivo; procedure, shortened: as §2
[11] = Drug excretion in human urine treated with [14C]-labeled milnacipran hydrochloride at 100 mg, po after 8 to 12 hrs by HPLC analysis; assay type: ADME, organism-based; conditions: in vivo; procedure, shortened: as §2
[12] = Retention time in human urine treated with [14C]-labeled milnacipran hydrochloride at 100 mg, po by HPLC analysis; assay type: ADME, organism-based; conditions: in vivo
Procedure, shortened: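 Urine from subjects given oral 100 mg [14C] milnacipran hydrochloride was run on a Luna phenyl-hexyl column (250 x 4.6 mm) with guard column at 35°C. Elution used a gradient of ammonium acetate pH 5/water/methanol at 1 mL/min, with in-line radioactivity flow detection and UV at 220 nm.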

[13] = Drug excretion in human urine treated with [14C]-labeled milnacipran hydrochloride at 100 mg, po after 72 to 96 hrs by HPLC analysis; assay type: ADME, organism-based; conditions: in vivo; procedure, shortened: as §2
Plasma [14] = test: Plasma concentration in human treated with [14C]-labeled milnacipran hydrochloride at 100 mg, po measured at 4 hrs by HPLC analysis; assay type: ADME, organism-based; conditions: in vivo; procedure, shortened: as §1
[15] = Drug excretion in human urine treated with [14C]-labeled milnacipran hydrochloride at 100 mg, po after 4 to 8 hrs by HPLC analysis; assay type: ADME, organism-based; conditions: in vivo; procedure, shortened: as §2
Plasma [16] = test: Plasma concentration in human treated with [14C]-labeled milnacipran hydrochloride at 100 mg, po measured at 12 hrs by HPLC analysis; assay type: ADME, organism-based; conditions: in vivo; procedure, shortened: as §1
Plasma [17] = test: Plasma concentration in human treated with [14C]-labeled milnacipran hydrochloride at 100 mg, po measured at 1.5 hrs by HPLC analysis; assay type: ADME, organism-based; conditions: in vivo; procedure, shortened: as §1
[18] = Drug excretion in mouse urine at 100 mg/kg, po; assay type: ADME, organism-based; set-up: dose 100 mg/kg, route oral; conditions: read-out: Drug excretion
[19] = Drug excretion in monkey urine at 60 mg/kg, po; assay type: ADME, organism-based, Macaca mulatta; set-up: dose 60 mg/kg, route oral; conditions: rhesus monkey, read-out: Drug excretion
[20] = Drug excretion in rat urine at 100 mg/kg, po; assay type: ADME, organism-based; set-up: dose 100 mg/kg, route oral; conditions: read-out: Drug excretion
[21] = Drug excretion in human urine; assay type: ADME; conditions: read-out: Drug excretion
[22] = Half life in human plasma; assay type: ADME, cell-free
[23] = Half life in human at 100 mg, po by LC-MS/MS analysis; assay type: ADME, organism-based; conditions: in vivo
Procedure, shortened: (§3)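 Plasma from healthy males after single oral 100 mg [14C] milnacipran hydrochloride, sampled 0.5–120 h. Unchanged drug quantified by validated LC-MS/MS with [2H10] internal standard, C8 column isocratic formic acid/water/methanol; linear 5–2000 ng/mL, LLOQ 5 ng/mL in 25 µL plasma. Non-compartmental analysis; values below LLOQ set to zero; subjects without emesis.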

[24] = Tmax in human; assay type: ADME, organism-based; conditions: in vivo
[25] = Drug excretion in human urine treated with [14C]-labeled milnacipran hydrochloride at 100 mg, po up to 96 hrs by LC-SRM analysis; assay type: ADME, organism-based; conditions: in vivo
Procedure, shortened: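 0–96 h urine pool analysed by chiral LC-SRM on Chirobiotic V column, ammonium formate-methanol mobile phase, 1 mL/min, column 20°C. Enantiomer proportion from peak areas corrected by urine standard ratio, multiplied by milnacipran excreted in the pool (% of dose).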

[26] = Tmax in human at 100 mg, po by LC-MS/MS analysis; assay type: ADME, organism-based; conditions: in vivo; procedure, shortened: as §3
[27] = Cmax in human at 100 mg, po by LC-MS/MS analysis; assay type: ADME, organism-based; set-up: dose 100 mg, route oral; conditions: in vivo; procedure, shortened: as §3
[28] = AUC (0 to t) in human at 100 mg, po by LC-MS/MS analysis; assay type: ADME, organism-based; conditions: plasma; procedure, shortened: as §3
[29] = AUC (0 to infinity) in human at 100 mg, po by LC-MS/MS analysis; assay type: ADME, organism-based; set-up: dose 100 mg, time infinity, route oral; conditions: plasma; procedure, shortened: as §3

Cp (Plasma [1]) [ng.Eq/ml] | Cp (Plasma [2]) [ng.Eq/ml] | Drug excretion [3] | Drug excretion [4] [%] | Cp (Plasma [5]) [ng.Eq/ml] | Drug excretion [6] [%] | Drug excretion [7] [%] | Cp (Plasma [8]) [ng.Eq/ml] | Cp (Plasma [9]) [ng.Eq/ml] | Drug excretion [10] [%] | Drug excretion [11] [%] | Retention_time [12] [min] | Drug excretion [13] | Cp (Plasma [14]) [ng.Eq/ml] | Drug excretion [15] [%] | Cp (Plasma [16]) [ng.Eq/ml] | Cp (Plasma [17]) [ng.Eq/ml] | Compound | Drug excretion [25] [%] | other results
< 7.8 | 24.6 | 0.73% | 1.36 | < 7.8 | 2.06 | 7.73 | 23.46 | < 7.8 | 0.92 | 1.26 | 11 | 0.06% | 19.63 | 1.35 | 13.67 | < 7.8 | CCNC(=O)[C@@]1(c2ccccc2)CC1CN (some centres not stated) |  | 
 |  |  |  |  |  |  |  |  |  |  |  |  |  |  |  |  | CCN(CC)C(=O)C1(c2ccccc2)CC1CNC(=O)O[C@@H]1O[C@H](C(=O)O)[C@@H](O)[C@H](O)[C@H]1O (some centres not stated) |  | dose excreted [18]: 1%; dose excreted [19]: 1.6%; dose excreted [20]: 0.1%
26.57 | 195.72 | 0.19% | 0.76 | 190.14 | 2.36 | 17.23 | 140.79 | 101.66 | 6.26 | 2.36 | 22 | Below limit of detection | 234.38 | 5.39 | 50.79 | 161.3 | CCN(CC)C(=O)[C@]1(c2ccccc2)C[C@@H]1CNC(=O)O[C@@H]1O[C@H](C(=O)O)[C@@H](O)[C@H](O)[C@H]1O |  | 
< 7.8 | 16.42 | Below limit of detection | 0.28 | < 7.8 | 0.58 | 2.14 | < 7.8 | < 7.8 | 0.55 | 0.37 | 24 | Below limit of detection | 17.49 | 0.64 | < 7.8 | < 7.8 | CCN(CC)C(=O)[C@@]1(c2ccccc2)C[C@H]1CNC(=O)O[C@@H]1O[C@H](C(=O)O)[C@@H](O)[C@H](O)[C@H]1O |  | 
 |  |  |  |  |  |  |  |  |  |  |  |  |  |  |  |  | CCN(CC)C(=O)C1(c2ccccc2)CC1CN (stereo in doubt) [MILNACIPRAN] | 23.5 | 
 |  |  |  |  |  |  |  |  |  |  |  |  |  |  |  |  | CCN(CC)C(=O)[C@@]1(c2ccccc2)C[C@H]1CN [LEVOMILNACIPRAN] | 31.2 | 

Compound | Cp (Plasma [1]) [ng.Eq/ml] | Cp (Plasma [2]) [ng.Eq/ml] | Drug excretion [3] | Drug excretion [4] [%] | Cp (Plasma [5]) [ng.Eq/ml] | Drug excretion [6] [%] | Drug excretion [7] [%] | Cp (Plasma [8]) [ng.Eq/ml] | Cp (Plasma [9]) [ng.Eq/ml] | Drug excretion [10] [%] | Drug excretion [11] [%] | Retention_time [12] [min] | Drug excretion [13] | Cp (Plasma [14]) [ng.Eq/ml] | Drug excretion [15] [%] | Cp (Plasma [16]) [ng.Eq/ml] | Cp (Plasma [17]) [ng.Eq/ml] | Drug excretion [25] [%] | other results
CCN(CC)C(=O)C1(c2ccccc2)CC1CN (racemic) [MILNACIPRAN] | 33.92 | 208.01 | 1.47% | 5.45 | 178.93 | 10.87 | 54.71 | 186.82 | 83.17 | 15.54 | 7.17 | 35 | 0.3% | 214.21 | 14.42 | 87.22 | 156.73 | 54.7 | dose excreted [21]: 50%; half-life [22]: 8 h; half-life [23]: 8.9 h; Tmax [24]: 2 h; Tmax [26]: 3.5 h; Cmax [27]: 240 ng/mL; AUC(0-t) [28]: 2340 ng·h/mL; AUC(0-inf) [29]: 2770 ng·h/mL
